Here are results for 28 molecules from ChEMBL document CHEMBL1147526, “Sulfonyl-phenyl-ureido benzamidines; a novel structural class of potent antimalarial agents” (Bioorg Med Chem Lett, 2004).

The subject of the assay is Plasmodium falciparum. The assay is described as follows: In vitro antimalarial activity against Plasmodium falciparum Dd2. Type of assay: functional, organism-based. In outline: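 P. falciparum Dd2 grown in RPMI 1640 with 10% heat-treated human serum and 3 mg/l gentamycin, 0.3% parasitaemia, 2.5% haematocrit; compounds 0.3 to 100 μM. After 48 h, [8-³H]hypoxanthine added and incubated a further 18 h. Cells filtered, washed, and incorporated radioactivity counted by scintillation to give IC50.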

The IC50 is the midpoint of a concentration-inhibition curve.

The structures appear in SMILES notation.

The molecule `N=C(N)c1cccc(NC(=O)Nc2ccc(S(=O)(=O)NCc3ccc(S(N)(=O)=O)cc3)cc2)c1` displayed a half-inhibitory concentration (IC50) of 0.007 µM.

Molecule `N=C(N)c1cccc(NC(=O)Nc2ccc(S(=O)(=O)N3CCc4ccccc4C3)cc2)c1` came in with an IC50 of 0.61 µM. The figure for `N=C(N)c1ccc(NC(=O)Nc2ccc(S(=O)(=O)NCc3c(F)ccc(F)c3F)cc2)cc1` is 0.21 µM; for `N=C(N)c1ccc(NC(=O)Nc2cccc(S(=O)(=O)NCc3ccc(S(N)(=O)=O)cc3)c2)cc1` it is greater than 2.5 µM. The figure for `N=C(N)c1cccc(NC(=O)Nc2cccc(S(=O)(=O)NCc3c(F)ccc(F)c3F)c2)c1` is 0.25 µM; for `N=C(N)c1cccc(NC(=O)Nc2ccc(S(=O)(=O)NCc3ccc(F)cc3)cc2)c1` it is 0.32 µM; for `N=C(N)c1ccc(NC(=O)Nc2cccc(S(=O)(=O)NCc3ccccc3)c2)cc1` it is 0.41 µM. The molecule `N=C(N)c1cccc(NC(=O)Nc2ccc(S(N)(=O)=O)cc2)c1` showed a 50% inhibitory concentration (IC50) greater than 4.9 µM.

For the molecule `N=C(N)c1cccc(NC(=O)Nc2ccc(S(=O)(=O)Nc3ccc4ccccc4c3)cc2)c1`, half-maximal inhibition (IC50) required 8.2 µM. The figure for `N=C(N)c1cccc(NC(=O)Nc2cccc(C(=N)N)c2)c1` [AMICARBALIDE] is 0.005 µM; for `CNS(=O)(=O)c1ccc(NC(=O)Nc2cccc(C(=N)N)c2)cc1` it is 3 µM. The result for `N=C(N)c1cccc(NC(=O)Nc2ccc(S(=O)(=O)NCc3cc(F)c(F)cc3F)cc2)c1` reads 1.8 µM; that for `N=C(N)c1ccc(NC(=O)Nc2ccc(S(=O)(=O)NCc3ccc(S(N)(=O)=O)cc3)cc2)cc1`, 0.09 µM. The figure for `N=C(N)c1cccc(NC(=O)Nc2cccc(S(=O)(=O)NCc3ccc(S(N)(=O)=O)cc3)c2)c1` is 0.98 µM; for `N=C(N)c1cccc(NC(=O)Nc2ccc(S(=O)(=O)NCCN3CCOCC3)cc2)c1` it is greater than 2.5 µM. `N=C(N)c1cccc(NC(=O)Nc2ccc(S(=O)(=O)Nc3ccccc3)cc2)c1` registered an IC50 of 9 µM. The result for `N=C(N)c1cccc(NC(=O)Nc2ccc(S(=O)(=O)NCc3ccccc3)cc2)c1` reads 0.45 µM; that for `N=C(N)c1cccc(NC(=O)Nc2ccc(S(=O)(=O)NCCO)cc2)c1`, 0.89 µM; that for `N=C(N)c1ccc(NC(=O)Nc2cccc(S(=O)(=O)NCc3c(F)ccc(F)c3F)c2)cc1`, 0.19 µM. `N=C(N)c1cccc(NC(=O)Nc2cccc(S(=O)(=O)NCc3ccccc3)c2)c1` gave an IC50 of 6.2 µM. The figure for `N=C(N)c1cccc(NC(=O)Nc2ccc(S(=O)(=O)NCc3ccc(F)c(F)c3)cc2)c1` is 1.11 µM; for `N=C(N)c1cccc(NC(=O)Nc2ccc(S(=O)(=O)NCc3ccccc3F)cc2)c1` it is 0.62 µM; for `N=C(N)c1cccc(NC(=O)Nc2ccc(S(=O)(=O)NCc3cccc(F)c3)cc2)c1` it is 0.5 µM. The result for `N=C(N)c1cccc(NC(=O)Nc2ccc(S(=O)(=O)NCc3c(F)ccc(F)c3F)cc2)c1` reads 0.017 µM. The result for `CCCCNS(=O)(=O)c1ccc(NC(=O)Nc2cccc(C(=N)N)c2)cc1` reads 3.9 µM. Consider `N=C(N)c1cccc(NC(=O)Nc2ccc(S(=O)(=O)NCc3ccc(F)cc3F)cc2)c1`, for which the IC50 amounted to 1.11 µM.

Take `N=C(N)c1ccc(NC(=O)Nc2ccc(S(=O)(=O)NCc3ccccc3)cc2)cc1`: it took 0.4 µM to reach half-maximal inhibition (IC50). `N=C(N)c1cccc(NC(=O)Nc2ccc(S(=O)(=O)Nc3cccc4ccccc34)cc2)c1` yielded an IC50 of 17 µM.
